Experimental data from different studies.
Each line is one published result; the experiments were not run side by side. Converted amounts (≈) assume the structure as drawn.

`O=C(CCc1ccccc1)Nc1ncccn1` has an MIC80 of over 100 µM (Candida albicans; microbial growth; 48 h).
For `O=c1ccc2nc3ccc(OCc4ccc([N+](=O)[O-])o4)cc3oc-2c1`, the MIC was over 32 µg/mL (Enterococcus faecium; microbial growth; 24 h).
The MIC of `OC(Cn1cncn1)(Cn1cncn1)c1ccc(F)cc1F` is reported as 2 µg/mL (≈ 6.53 µM) (Candida albicans; microbial growth, broth dilution; ATCC60193).
`CC(=O)N1CCN(c2ccc(OCC3COC(Cn4ccnc4)(c4ccc(Cl)cc4Cl)O3)cc2)CC1` (centres unmarked) has an MFC of over 64 µM (Candida albicans; microbial killing, broth dilution; 58288; 48 h).
With `O=c1ccc2nc3ccc(O)cc3oc-2c1` the MIC was over 32 µg/mL (Enterococcus faecium; microbial growth; 24 h).
`OC(Cn1cncn1)(Cn1cncn1)c1ccc(F)cc1F` gave an MFC of over 64 µM (Candida albicans; microbial killing, broth dilution; SP3903; 48 h).
`N.N.[Cl][Pt][Cl]` gave an IC50 of 56.1 µM (CCD 19Lu; cell growth or viability, MTT; 72 h).
`Cc1cnc(NC(=O)/C=C/c2cccs2)nc1` has an MIC80 of 25 µM (≈ 6.13 µg/mL) (Candida albicans; microbial growth; 48 h).
